# TRPC6 inh: inhibitors of mouse TRPC6 channel; Q61143; HEK293-TRPC6, membrane potential dye, ACh-evoked depolarization; active compounds read low; B-score at 10 µM; 1.1% of 310,000 active; AID 2553;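 active means B-score under library mean minus 3 SD, initial fluorescence not abnormally high, positive integrated signal ratio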;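 further: B-score derived from integrated fluorescence ratio over the kinetic read; more negative B-score means stronger inhibition of depolarization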
# Target sequence (Q61143 whole entry, looked up): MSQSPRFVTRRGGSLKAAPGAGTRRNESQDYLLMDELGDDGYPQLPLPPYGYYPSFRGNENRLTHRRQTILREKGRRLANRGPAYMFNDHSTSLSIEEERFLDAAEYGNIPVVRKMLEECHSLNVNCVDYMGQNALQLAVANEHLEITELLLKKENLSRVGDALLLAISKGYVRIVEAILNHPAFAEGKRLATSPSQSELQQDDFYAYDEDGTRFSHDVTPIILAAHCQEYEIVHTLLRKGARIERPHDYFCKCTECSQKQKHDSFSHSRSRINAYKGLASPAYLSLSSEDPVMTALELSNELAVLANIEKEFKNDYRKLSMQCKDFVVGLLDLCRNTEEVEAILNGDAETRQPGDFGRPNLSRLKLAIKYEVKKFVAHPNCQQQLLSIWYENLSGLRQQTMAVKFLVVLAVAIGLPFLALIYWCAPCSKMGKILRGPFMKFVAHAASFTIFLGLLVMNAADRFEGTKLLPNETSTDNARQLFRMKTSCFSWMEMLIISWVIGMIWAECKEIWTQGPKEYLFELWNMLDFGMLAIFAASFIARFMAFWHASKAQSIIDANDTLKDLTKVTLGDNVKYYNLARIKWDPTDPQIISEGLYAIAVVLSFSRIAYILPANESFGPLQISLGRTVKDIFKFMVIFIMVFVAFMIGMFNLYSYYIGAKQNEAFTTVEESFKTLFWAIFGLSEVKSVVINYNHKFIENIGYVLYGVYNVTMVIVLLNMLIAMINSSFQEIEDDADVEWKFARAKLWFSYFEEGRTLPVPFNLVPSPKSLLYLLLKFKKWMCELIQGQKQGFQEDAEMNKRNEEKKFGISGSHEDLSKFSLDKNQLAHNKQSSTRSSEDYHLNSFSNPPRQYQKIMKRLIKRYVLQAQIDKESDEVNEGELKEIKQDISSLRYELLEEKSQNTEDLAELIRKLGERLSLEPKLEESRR
# TRPC4 agonist: activators of mouse TRPC4 channel. Q9QUQ5. HEK293 TRPC4beta/mu-opioid, Fluo4 calcium fluorescence; active compounds read high. B-score at 10 µM. 0.49% of 310,000 active. AID 2237;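 active means B-score above 5 SD of library B-scores, and initial fluorescence ratio not above library mean plus 5 SD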;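 further: positive B-score marks a calcium rise read as TRPC4 activation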
#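 Test system: HEK293 cells stably co-expressing mouse TRPC4beta and mu-opioid receptor | Schedule: Fluo4 dye loading 45 min at room temperature, 110 s recording | Measured by: Kinetic Fluo4 calcium fluorescence, 5 s baseline at 1 Hz | Evaluation: B score of integrated ratio | Controls: Buffer (low) and maximal DAMGO (high)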
# TRPC6 act: activators of mouse TRPC6 channel. Q61143. HEK293-TRPC6 membrane potential dye fluorescence; active compounds read high. B-score at 10 µM. 0.13% of 310,000 active;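 active means B-score of the integrated fluorescence ratio above library mean plus 3 SD, and starting fluorescence ratio within library mean plus 5 SD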;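 further: higher score means more depolarization so channel activation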
# TRPC4 inh: inhibitors of mouse TRPC4 channel; Q9QUQ5; HEK293 TRPC4beta/mu-opioid, DAMGO-evoked Fluo4 calcium flux; active compounds read low; B-score at 10 µM; 0.39% of 300,000 active; AID 2247;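 active means B-score over 3 SD under the library average, no early fluorescence shift, positive overall ratio signal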
#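 material = TRPC4beta/mu-opioid receptor HEK293 cell line | probe or stimulus = sequential submaximal and maximal DAMGO stimulation | compound dosing = one concentration per compound | measured by = Fluo4 Ca2+ flux fluorescence | evaluation = integrated fluorescence ratio relative to baseline, converted to per-well B score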
# TRPC4 PAM: allosteric potentiators of mouse TRPC4 channel | Q9QUQ5 | HEK293 TRPC4beta/mu-opioid, DAMGO EC20, Fluo-4 Ca2+ flux; active compounds read high | B-score at 10 µM | 0.42% of 310,000 active | AID 2227;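 active means B-score of calcium response area above 5 SD of library B-scores, with initial fluorescence ratio within 5 SD of library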;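 further: B-score of integrated fluorescence ratio over time as area under calcium response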
# TRPC4 sel inh 2: second selectivity test of TRPC6 inhibitors: effect on mouse TRPC4; shares compounds with TRPC6 inh; HEK293 TRPC4/MOR, membrane potential dye fluorescence; channel activated by saturating DAMGO dose; inhibition, % at 10 µM; 42% of 920 active; AID 2776;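 active means compounds whose fluorescence signal differed from control wells by over 3 SD, either direction, in both duplicate plates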
# TRPC4 spec: selectivity of TRPC6 inhibitors: effect on mouse TRPC4; HEK293 TRPC4/mu-opioid, membrane potential fluorescence; 61% of 920 active; shares compounds with TRPC6 inh; activity change, negative = inhibition, % at 10 µM;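 active means rise or fall in signal beyond 3 SD of buffer-only wells in both replicate plates, either sign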;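 further: integrated kinetic ratio of fluorescence range over baseline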
# HEK293 MPD ctr 2-1: second counter-screen for TRPC6 inhibitors: parental HEK293 cells | shares compounds with TRPC6 inh | AID 2779 | 31% of 920 active | parental HEK293 membrane potential dye fluorescence; maximal acetylcholine challenge after compound addition | signal change vs control, % at 10 µM;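 active means membrane potential signal moving either way by over 3 SD of the maximum-effect control, in both duplicate plates, meaning non-specific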
# HEK293 MPD ctr-1: counter-screen for TRPC6 inhibitors: effect in parental HEK293 cells; parental HEK293 membrane potential dye fluorescence; shares compounds with TRPC6 inh; 60% of 920 active; membrane potential signal change, % at 10 µM; AID 2780;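 active means membrane potential signal shifting up or down by more than 3 SD of buffer-only wells, on both duplicate plates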
# HEK293 MPD ctr-2: checks TRPC6 modulator effects in parental HEK293 cells; shares compounds with TRPC6 inh; membrane potential dye fluorescence; membrane potential signal change, % at 10 µM; 51% of 2,400 active;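 active means membrane potential signal moves up or down beyond 5 SD from buffer-only wells, on both duplicate plates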
# HEK293 MPD ctr 2-2: second check of TRPC6 modulator effects in parental HEK293 cells. shares compounds with TRPC6 inh. membrane potential dye fluorescence; after compound, maximal acetylcholine stimulation. inhibition, % at 10 µM. 14% of 2,400 active. AID 488926;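 active means membrane potential signal drops by more than 5 SD from the mean control signal, in both duplicate plates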;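 further: plate controls were acetylcholine ECmax control wells for no effect and buffer only wells for full effect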
# TRPC4 ctr mod: selectivity of TRPC6 modulators against mouse TRPC4; shares compounds with TRPC6 inh; percent change from control (negative = decrease, positive = increase), % at 10 µM; HEK293 TRPC4/mu-opioid, membrane potential fluorescence; 69% of 2,400 active; AID 488927;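 active means membrane potential signal moved up or down beyond 5 SD of buffer control wells, in both duplicate plates, actives on both sides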;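 further: plate controls were assay buffer wells for no effect and DAMGO maximal-effect wells for full effect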
# TRPC4/MOR inh 2: mouse TRPC4 off-target activity of TRPC6 modulators, second screen; HEK293 TRPC4/mu-opioid, membrane potential dye fluorescence; stimulated with maximal-effect DAMGO; AID 488928; shares compounds with TRPC6 inh; 55% of 2,400 active; inhibition, % at 10 µM;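 active means drop in membrane potential signal beyond 5 SD of the control wells in both duplicate plates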;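 further: TRPC4 counter screen for TRPC6 hits run under conditions tuned for TRPC6 not TRPC4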
# TRPC6 block conf: confirmation of mouse TRPC6 inhibitors | shares compounds with TRPC6 inh | 43% of 3,300 active | inhibition, % at 10 µM | HEK293-TRPC6, membrane potential dye, ACh-evoked depolarization | AID 488960;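 active means fluorescence ratio falls more than 5 SD below the full-stimulation control mean, in both duplicate runs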;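 further: integrated fluorescence ratio of peak minus minimum over baseline after agonist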
# TRPC6 act conf: confirmation of mouse TRPC6 activators; activation, % at 10 µM; 11% of 2,800 active; HEK293-TRPC6 membrane potential dye fluorescence, FDSS; shares compounds with TRPC6 inh;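 active means ratio signal rise beyond 5 SD above unstimulated control wells' mean, seen in both duplicate runs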;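 further: plate controls were buffer EC0 wells for no effect and acetylcholine ECmax response for full effect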
# * marks the source's active call; other numbers are inactive results; i = inactive; . = not tested or not shown. Rows were chosen to be rich in hits. Some 2.3% of all compounds tested hit in one or more screens of this group.
SMILES,TRPC6 inh,TRPC4 agonist,TRPC6 act,TRPC4 inh,TRPC4 PAM,HEK293 MPD ctr-2,HEK293 MPD ctr 2-2,TRPC4 ctr mod,TRPC4/MOR inh 2,TRPC6 block conf,TRPC6 act conf,others
O=C(COc1ccc(Cl)cc1Cl)Nc1ccc(CN2CCCCC2)cc1,-5.3*,i,i,i,i,194%*,i,34%*,54%*,i,.,
COC(=O)c1ccccc1NC(=O)CN1CCC(NC(=O)c2ccc(C)cc2)CC1,i,i,i,i,i,.,.,.,.,.,.,
COCCNc1c(-c2cc3ccc(C)c(C)c3[nH]c2=O)nc2ccccn12,-5.1*,i,i,i,i,i,i,i,i,i,i,
C[C@]12C=CC(=O)C=C1CC[C@@H]1[C@@H]2[C@@H](O)C[C@@]2(C)[C@H]1CC[C@]2(O)C(=O)COC(=O)CCC(=O)NCCc1ccc(O)cc1,i,i,i,i,i,.,.,.,.,.,.,
CCc1ccc(NC(=O)c2cnccn2)cc1,i,i,i,i,i,.,.,.,.,.,.,
CCc1occc(=O)c1Oc1cc(NN2CCCCC2)c([N+](=O)[O-])cc1[N+](=O)[O-],-7.4*,i,i,i,i,.,.,.,.,i,i,TRPC4 sel inh 2=i;TRPC4 spec=i;HEK293 MPD ctr 2-1=i;HEK293 MPD ctr-1=i
O=[N+]([O-])c1ccc(CSc2nnc(SCc3ccc(Cl)cc3)s2)cc1,i,i,i,i,i,.,.,.,.,.,.,
COC(=O)Cc1sc(-c2ccccn2)nc1-c1ccccc1,-5.7*,i,i,i,i,i,i,12%*,i,i,i,
OCCC1CN(Cc2ccc(Oc3ncccn3)cc2)CCN1C1CCCCC1 (centres undefined),i,i,i,i,i,.,.,.,.,.,.,
COc1ccc(C(CNC(=O)c2ccc(NS(=O)(=O)c3ccc4c(c3)OCCO4)cc2)N(C)C)cc1 (centres undefined),i,i,i,i,i,.,.,.,.,.,.,
COc1cc(/C=C2\SC(=S)N(NS(=O)(=O)c3ccc(C)cc3)C2=O)ccc1O,i,i,23*,i,i,614%*,i,90%*,29%*,i,110%*,
Cc1ccccc1N(C(=O)c1snc(C(N)=O)c1N)C(C(=O)NCc1ccccc1)c1ccc(O)cc1 (centres undefined),i,i,i,i,i,.,.,.,.,.,.,
CCn1cnc2c(oc3ccccc32)c1=O,i,i,i,i,i,.,.,.,.,.,.,
CCOc1cccc2sc(N(CCCN(C)C)C(=O)c3ccc(S(=O)(=O)N(C)c4ccccc4)cc3)nc12,-6.6*,i,i,i,i,i,i,i,71%*,i,i,
COc1ccc(/C=N/Nc2nc(N3CCCC3)nc(N3CCCC3)n2)cc1O,-5.5*,i,i,i,i,i,i,i,i,i,i,
CC(Cc1ccccc1)NC(=O)CCCN1C(=O)c2ccccc2C1=O (centres undefined),i,i,i,i,i,.,.,.,.,.,.,
CCCOc1ncnc2c1[nH]c1ccccc12,i,i,i,i,i,.,.,.,.,.,.,
CN1C2CCC1/C(=C\c1ccccc1F)C(=O)/C2=C/c1ccccc1F,i,i,i,i,i,.,.,.,.,.,.,
CC1(C)c2[nH]c3ccccc3c2C[C@H]2C(=O)N(Cc3ccc(F)cc3)C(=O)N21,-5.5*,i,i,i,i,i,i,-9.0%*,i,i,i,
CC1(C)CC(NC(=O)c2cc(S(=O)(=O)N3CCOCC3)c(Cl)cc2Cl)CC(C)(C)N1,i,i,i,i,i,.,.,.,.,.,.,
CN(C)CCCN(C(=O)c1ccco1)c1nc2c(F)cc(F)cc2s1,-7.1*,i,i,i,i,-158%*,i,-34%*,82%*,52%*,i,
CC(C)(C)CNc1cc(N2CCCC2)ccc1[N+](=O)[O-],i,i,i,i,i,.,.,.,.,.,.,
CC(C)N(CC#CC(O)(c1ccccc1)c1ccccc1)C(C)C,-6.4*,i,i,i,i,115%*,96%*,22%*,i,73%*,.,
O=C(/C=C/c1cn(CC(O)CN2CCCCC2)c2ccccc12)c1ccccc1 (centres undefined),-6.4*,i,i,i,i,294%*,i,i,84%*,74%*,.,
CCOC(=O)c1ccc2c(c1)nc(-c1ccccn1)n2CC,-5.5*,i,i,i,i,i,i,i,i,i,i,
O=C(CN1CCN(Cc2ccccc2)CC1)Nc1cccc(S(=O)(=O)N2CCCCCC2)c1,i,i,i,i,i,.,.,.,.,.,.,
CSc1nnc(C)c(/C=C/Nc2ccc(Cl)cc2)n1,i,i,14*,i,i,214%*,i,36%*,i,i,36%*,
CCOC(=O)c1cn(CC)c2ccc(Br)cc2c1=O,-6*,i,i,i,i,-106%*,i,-16%*,i,i,i,
COCCNc1nc(-c2ccccc2)nc2ccccc12,i,i,i,-5*,i,.,.,.,.,.,.,
